The list is not random: actives were taken first. Their share in the collection is about 3.9%.
CHOP inhibitor – CHOP inhibition in unfolded protein response. inhibition, % at 10 µM. CHO-K1 CHOP-promoter luciferase, tunicamycin-induced, 15-18 h. 3.8% of 220,000 active;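 active = compounds that reduced the stress-induced luciferase reporter signal by more than about 70% of percent inhibition, limit read from the data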
XBP1 UPR activ – activators of adaptive arm of unfolded protein response (XBP1) | CHO-XBP1 luciferase reporter, IRE1-XBP1 UPR activation, luminescence; percent of tunicamycin response, DMSO as zero | activation, % at 20 µM | 0.33% of 330,000 active | AID 463104;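 active = versus positive control, 20 µM dose yields 30% or more activation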
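Material: CHO cell line with stable XBP1 luciferase reporter; buffer or medium: F12 medium containing 10% fetal bovine serum; compound: single point, 20 µM final compound, 1% DMSO; incubation: 6 h treatment, 37 °C; measured by: glow luminescence from Steady-Glo reagent; evaluation: activation, % of tunicamycin; control set: tunicamycin high, DMSO low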
697 NFkB inh – lowers PMA/ionomycin-induced NF-kB signal in 697 B cells; AID 435022; inhibition, % at 4 µM; 0.33% of 330,000 active; 697 B-cell NF-kB luciferase reporter, 16 h; in the data active = inhibition above about 35%
Gli-Sufu antag – antagonists of Gli-Sufu signaling; AID 588413; inhibition, % at 5 µM; 0.74% of 340,000 active; Sufu-KO-LIGHT fibroblasts, Gli luciferase reporter luminescence;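 active = inhibition above about 55%, limit read from the data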
Jurkat NFkB inh – inhibitors of the PMA/ionomycin-induced NF-kB reporter in Jurkat cells; PMA/ionomycin-induced NF-kB luciferase reporter, luminescence; inhibition, % at 4 µM; 0.53% of 330,000 active; in the data active = inhibition above about 50%
UPR CHOP act – apoptotic UPR (CHOP) activation. 0.34% of 330,000 active. AID 449763. CHO-CHOP luciferase reporter, luminescence; percent of tunicamycin response over DMSO baseline. activation, % at 10 µM;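 active = at 10 µM dose, activation of 40% or more, normalized to positive control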
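Test system: CHO-CHOP cells, stable luciferase reporter of PERK-eIF2a-CHOP signalling | Quantity: 500 CHO-CHOP cells per well | Buffer or medium: F12 plus 10% serum | Compound dosing: 10 µM single point, 0.5% DMSO | Schedule: 6 h compound treatment, 37 °C | Signal: Luciferase luminescence | Control set: Tunicamycin high control, DMSO low control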
697 NFkB conf – inhibitors of the PMA/ionomycin-induced NF-kB reporter in 697 B cells, retest; shares compounds with 697 NFkB inh; 697 B-cell NF-kB luciferase, 16 h; inhibition, % at 4 µM; 35% of 2,000 active; AID 449746; in the data active = inhibition mostly above about 28%, no sharp cut-off; inactive = mostly below about 22%
Hits are given with their value; n = inactive; x = no result given.

SMILES	CHOP inhibitor	XBP1 UPR activ	697 NFkB inh	Gli-Sufu antag	Jurkat NFkB inh	UPR CHOP act	697 NFkB conf
CCN(CC(=O)Nc1c(F)cccc1F)C(=O)c1cc(S(=O)(=O)N2CCOCC2)ccc1N1CCCC1	x	n	39.6	n	n	n	32.2
Cc1csc(NC(=O)c2ccc(C)c([N+](=O)[O-])c2)n1	n	n	n	n	n	n	n
COc1cc(OC)cc(-c2nnc(Nc3nc4c(F)cccc4s3)o2)c1	n	n	39	n	n	n	n
O=[N+]([O-])c1ccccc1N/N=C/c1cccc(O)c1O	71	n	n	n	n	n	n
COc1ccc(C2C3=C(CCCC3=O)Nc3nc(-c4cc(OC)c(OC)c(OC)c4)nn32)cc1OC (stereo not drawn)	n	n	38	n	n	n	n
CCc1ccc(/C=C2/SC(=S)N(CCC(=O)Nc3cccnc3)C2=O)cc1	x	n	77	n	n	n	67
Cc1ccc2oc(-c3ccc(C)c(NC(=O)Cc4cccs4)c3)nc2c1	n	n	n	n	n	n	x
Cc1csc(NC(=O)c2cc3ccccc3o2)n1	x	n	36	n	n	n	n
Cc1cccc(NC(=O)CSc2nnc(-c3cc(C)n(-c4ccccc4)c3C)o2)c1C	90.8	n	71.2	n	n	n	n
CCc1ccc2[nH]c3nc(N/N=C/c4cccc(O)c4)nnc3c2c1	x	n	60	n	n	n	76
O=C1CN(C(=O)c2ccccc2F)c2ccccc2N1	n	n	n	n	n	n	x
COCCCn1c(=O)c2sccc2n2c(CCCC(=O)NCc3cccc(OC)c3)nnc12	x	n	n	n	n	n	x
Nc1ccccc1SCC(=O)Nc1nc(-c2ccccc2)cs1	n	n	47	n	n	n	40
CN(CC(=O)Nc1cccc(F)c1)C(=O)c1cc([N+](=O)[O-])ccc1N1CCCCC1	x	n	n	n	n	n	x
CCOc1ccc2cc(C(=O)c3ccccc3)c(=O)oc2c1	n	x	x	n	x	x	x
COc1cc(OC)c(-c2nc(-c3ccncc3)no2)cc1OC	x	n	n	n	n	n	x
COc1cc(CNc2ccc3[nH]c(=O)[nH]c3c2)ccc1OCc1ccccc1F	x	n	n	n	n	n	x
Cc1ccc(C(=O)c2coc3ccc(O)cc23)cc1	x	n	n	n	n	n	n
COc1ccc(/C=C/c2nc(S(=O)(=O)c3ccccc3)c(N(C)C)o2)cc1	x	n	n	n	n	n	x
O=C(COc1ccc(Cl)cc1Cl)N/N=C/c1ccc[nH]1	x	n	n	n	n	n	x
COc1cc(OC)c(/C=N/NC(N)=S)cc1Br	n	n	55	n	n	n	18
COC(=O)c1c(-c2ccc(C)cc2)csc1NC(=O)c1c(-c2ccccc2)noc1C	n	n	n	x	n	n	x
Cc1nc2ccccc2c(=O)n1/N=C1\C(=O)N(C)c2ccccc21	n	n	58	x	n	n	n
Cc1nc(C)c(-c2csc(Nc3ccccn3)n2)s1	x	n	n	n	n	n	n
c1ccc2sc(SCSc3nc4ccccc4s3)nc2c1	n	n	n	n	n	n	x
SMILES	CHOP inhibitor	XBP1 UPR activ	697 NFkB inh	Gli-Sufu antag	Jurkat NFkB inh	UPR CHOP act	697 NFkB conf
CNc1nc(N/N=C/c2cc([N+](=O)[O-])ccc2F)nc(Nc2ccccc2)n1	x	x	x	n	x	x	x
CCN(CC)c1ccc2cc(NC(=O)CCC(=O)O)c(=O)oc2c1	88	n	80	n	n	n	72
COc1cc(NC(=O)C(C)N2CCN(C(=O)C3CC3)CC2)cc(OC)c1 (stereo not drawn)	x	n	n	n	n	n	x
O=C(Nc1nc(-c2cc(F)ccc2F)cs1)c1ccccn1	n	n	n	n	n	n	x
CCC(=O)N1c2ccccc2C(N(C(C)=O)c2ccccc2)CC1C (stereo not drawn)	n	n	37	n	n	n	45
Cc1cc(C(=O)Nc2ccc(Cl)cc2)c(C)n1Cc1cccs1	n	n	n	n	n	n	x
COc1ccccc1C(=O)NCCC(=O)N1CC=C(c2ccccc2)CC1	x	n	n	n	n	n	x
CC(C)c1ccc(/C=C2\SC(=S)N(CCC(=O)NCCCn3ccnc3)C2=O)cc1	x	n	38	n	n	n	38
CC1(C)CCC2=C(O1)c1ccccc1C(=O)C2=O	n	x	x	x	x	x	x
CCOC(=O)C1=C(N)n2c(s/c(=C\c3cccnc3)c2=O)=C(C(=O)OC)C1c1cccnc1 (stereo not drawn)	x	n	37	n	n	n	n
Cc1c(/C=N/NC(=O)c2cccs2)c2ccccc2n1Cc1ccccc1Cl	n	n	n	n	n	n	n
CC(=O)Nc1nc2ccc(S(=O)(=O)N3CCCC3)cc2s1	x	n	n	n	n	n	x
CCc1ccc(/C=C2\SC(=S)N(CCCC(=O)Nc3ccc(C(=O)O)cc3)C2=O)cc1	x	n	73	n	n	n	84
O=C(Nc1cccc(Br)c1)c1ccc2c(c1)SC1=NS(=O)(=O)CCN12	x	n	46	n	n	n	41
COc1ccc(C(=O)c2coc3ccc(OC(C)=O)cc23)cc1	x	n	n	n	n	n	n
CN(C)CCCN=Cc1c(-c2ccccc2)[nH]n(-c2nc3ccccc3s2)c1=O	n	n	42	n	n	n	44
O=C(CCCN1C(=O)/C(=C\c2ccccc2)SC1=S)Nc1ccc(C(=O)O)cc1	x	n	n	n	n	n	x
Cc1cc(NC(=O)COC(=O)Cn2[nH]c(=O)c3ccccc3c2=O)c([N+](=O)[O-])cc1C	x	n	n	n	n	n	x
COc1ccc(N2CCN(C(=O)CN3c4cccc5cccc(c45)S3(=O)=O)CC2)cc1	x	n	n	n	n	n	x
CCCCCOc1ccc(C(=O)CCC(=O)N2CCCC2)cc1	x	n	n	n	n	n	x
O=C(CSc1nc2ccsc2c(=O)n1CC1CCC(C(=O)O)CC1)c1ccc(F)cc1 (stereo not drawn)	n	n	n	n	n	n	x
Cc1nn2cc(-c3ccc(-c4ccccc4)cc3)nc2s1	n	n	n	n	n	n	n
COc1ccccc1NC(=O)N1CCN(c2ccc3nnc(-c4ccc(F)cc4)n3n2)CC1	n	n	35	n	n	n	n
O=C(O)c1cc(S(=O)(=O)NCCCN2CCCC2=O)ccc1Cl	x	n	n	n	n	n	x
CCCCc1cc(=O)oc2cc(C)cc(OCC(=O)N3CCC(C(=O)O)CC3)c12	x	n	n	n	n	n	x

Source: PubChem
